Common to all, as to type: functional
Assay [1] in a line: Antidiabetic nephropathic activity in rat glomerular mesangial cells assessed as reduction of high-glucose induced fibronectin expression at 10 uM treated 12 to 24 hrs after serum-deprivation measured after 24 hrs by Western blot analysis relative to beta-actin expression.
The nature of assay [2]: Antidiabetic nephropathic activity in rat glomerular mesangial cells assessed as reduction of high-glucose induced fibronectin expression at 1 uM treated 12 to 24 hrs after serum-deprivation measured after 24 hrs by Western blot analysis relative to beta-actin expression. A general note: In western blotting, separated proteins are transferred to a membrane and probed.
A further assay is filed under the species Rattus norvegicus. Kind of assay: Antidiabetic nephropathic activity in rat glomerular mesangial cells assessed as reduction of high-glucose induced cell proliferation at 1 to 10 uM treated 12 after serum-deprivation measured after 24 hrs by MTT assay. Put shortly: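 Rat glomerular mesangial cells serum-deprived 12 h, then given high glucose (25 mM) for 24 h with or without compound at different concentrations. Proliferation read by MTT assay after 24 h, compared against normal-glucose cells.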

Assay [3] in a line: Antidiabetic nephropathic activity in rat glomerular mesangial cells assessed as reduction of high-glucose induced NADPH-dependent ROS production by measuring NADPH oxidase activity at 1 uM treated 12 after serum-deprivation measured after 24 hrs by DHE staining. The gist of the method:
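Rat glomerular mesangial cells serum-deprived 12 h, then given high glucose (25 mM) for 24 h with or without compound. NADPH-dependent superoxide generation (NADPH oxidase activity) measured in parallel with DHE staining. Superoxide expressed as relative light units per mg protein.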

The structures appear in SMILES notation. The source made the active and inactive calls. The calls are words filed in the database; no cut-off is given here.

The text below walks through data of ChEMBL document CHEMBL2311423, “Novel carbocyclic nucleoside analogs suppress glomerular mesangial cells proliferation and matrix protein accumulation through ROS-dependent mechanism in the diabetic milieu” (Bioorg Med Chem Lett, 2013).

With `CC(=O)OC[C@@H]1C[C@@H](n2cc(C)c(=O)n(C(=O)c3ccccc3)c2=O)C[C@@H]1COC(C)=O`, the values for the Activity in assay [1] and in assay [2] were 40 a.u and 65 a.u, respectively.
Take `CCOC(=O)[C@H]1C[C@H](n2ccc(=O)n(C(=O)c3ccccc3)c2=O)C[C@H]1C(=O)OCC`: the outcome (in the assay filed under Rattus norvegicus; in assay [3]) was Active. The figures for the Activity in assay [1] and in assay [2] were 20 a.u and 26 a.u, respectively.
Turning to `CCOC(=O)[C@@H]1CC(n2ccc(=O)n(C(=O)c3ccccc3)c2=O)C[C@H]1C(=O)OCC` (racemic), the Activity in assay [1] worked out at 60 a.u; in assay [2] it was 67 a.u.
Taken in the same sequence, the figures for `CC(=O)OC[C@@H]1CC(n2ccc(=O)n(C(=O)c3ccccc3)c2=O)C[C@H]1COC(C)=O` (racemic) were 52 a.u and 55 a.u.
For the compound `CCOC(=O)[C@H]1C[C@H](n2cc(C)c(=O)n(C(=O)c3ccccc3)c2=O)C[C@H]1C(=O)OCC`, the Activity was 66 a.u in assay [1] and 68 a.u in assay [2].
Taken in the same sequence, the figures for `CC(=O)OC[C@@H]1CC(n2cc(C)c(=O)n(C(=O)c3ccccc3)c2=O)C[C@H]1COC(C)=O` (racemic) were 53 a.u and 59 a.u.
Taken in the same sequence, the figures for `CC(=O)OC[C@@H]1C[C@@H](n2ccc(=O)n(C(=O)c3ccccc3)c2=O)C[C@@H]1COC(C)=O` were 57 a.u and 64 a.u.
Regarding `CCOC(=O)[C@@H]1CC(n2cc(C)c(=O)n(C(=O)c3ccccc3)c2=O)C[C@H]1C(=O)OCC` (racemic), the result (in the assay filed under Rattus norvegicus; in assay [3]) was Active. The Activity is 20 a.u in assay [1] and 25 a.u in assay [2].
